# ChEMBL document CHEMBL1165925, “Identification of new non-carboxylic acid containing inhibitors of aldose reductase” (Bioorg Med Chem, 2010)
# Target: Aldo-keto reductase family 1 member B1 (Bos taurus) (UniProt P16116)
# Assay: Inhibition of bovine lens aldose reductase at 25 uM
# Summary of the method: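 Bovine lens enzyme was purified by DE-52 and Matrex Orange A chromatography. Assay used glyceraldehyde as substrate in 0.25 M sodium phosphate pH 6.8, with 0.38 M ammonium sulfate, 0.11 mM NADPH and 0.5 mM EDTA. Inhibitor was added in DMSO, final 1% v/v. Read-out is NADPH oxidation, given as percent inhibition at a single concentration.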
row,inhibition,SMILES
1,52%,O=C1S/C(=C\c2cccc3ccccc23)C(=O)N1CC(=O)C(F)(F)F
2,64%,O=C1S/C(=C\c2cccc(Oc3ccccc3)c2)C(=O)N1CC(O)(O)C(F)(F)F
3,64%,O=C1S/C(=C\c2cccc(Oc3ccccc3)c2)C(=O)N1CC(=O)C(F)(F)F
4,45%,O=C1S/C(=C\c2ccc(-c3ccccc3)cc2)C(=O)N1CC(=O)C(F)(F)F
5,45%,O=C1S/C(=C\c2ccc(-c3ccccc3)cc2)C(=O)N1CC(O)(O)C(F)(F)F
6,59%,O=C1S/C(=C\c2ccc3ccccc3c2)C(=O)N1CC(=O)C(F)(F)F
7,52%,O=C1S/C(=C\c2cccc3ccccc23)C(=O)N1CC(O)(O)C(F)(F)F
8,59%,O=C1S/C(=C\c2ccc3ccccc3c2)C(=O)N1CC(O)(O)C(F)(F)F

# Target: Aldo-keto reductase family 1 member B1 (Bos taurus, UniProt P16116)
# Assay: Inhibition of bovine lens aldose reductase
# Summary of the method: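 Enzyme purified from bovine lens by DE-52 ion exchange then Matrex Orange A affinity chromatography (0.93 U/mg) and kept at 4 °C in 10 mM sodium phosphate pH 7.0 with 2 mM DTT. At least five inhibitor concentrations (20–80% inhibition), each tested at least in triplicate. IC50 from one-site competition nonlinear fit; 95% CL.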
row,IC50,SMILES
1,23.3 µM,COc1cccc(/C=C2\SC(=O)N(CC(O)(O)C(F)(F)F)C2=O)c1
2,> 9 µM,O=C1S/C(=C\c2ccc(OCc3ccccc3)cc2)C(=O)N1CC(O)(O)C(F)(F)F
3,12.3 µM,O=C1S/C(=C\c2cccc(O)c2)C(=O)N1CC(=O)C(F)(F)F
4,17.4 µM,COc1ccc(/C=C2\SC(=O)N(CC(=O)C(F)(F)F)C2=O)cc1
5,3 µM,O=C1S/C(=C\c2ccc(O)cc2)C(=O)N1CC(=O)C(F)(F)F
6,23.3 µM,COc1cccc(/C=C2\SC(=O)N(CC(=O)C(F)(F)F)C2=O)c1
7,3 µM,O=C1S/C(=C\c2ccc(O)cc2)C(=O)N1CC(O)(O)C(F)(F)F
8,8.3 µM,O=C1S/C(=C\c2ccc(Oc3ccccc3)cc2)C(=O)N1CC(O)(O)C(F)(F)F
9,> 9 µM,O=C1S/C(=C\c2ccc(OCc3ccccc3)cc2)C(=O)N1CC(=O)C(F)(F)F
10,12.3 µM,O=C1S/C(=C\c2cccc(O)c2)C(=O)N1CC(O)(O)C(F)(F)F
11,8.3 µM,O=C1S/C(=C\c2ccc(Oc3ccccc3)cc2)C(=O)N1CC(=O)C(F)(F)F
12,17.4 µM,COc1ccc(/C=C2\SC(=O)N(CC(O)(O)C(F)(F)F)C2=O)cc1
